Source: PubChem (Broad Institute)
Hits are enriched below; roughly 2.9% of the tested compounds scored in any of these assays.
CDK5 inh = inhibitors of human CDK5/p35 kinase, primary screen, biochemical, single concentration; 0.01% of 330,000 active; AID 488839, 2010; Recombinant CDK5/p35, ADP-Glo luminescence, 60 min; inhibition, % at 10 µM; Cyclin-dependent kinase 5 (Homo sapiens) + Cyclin-dependent kinase 5 activator 1 (Homo …;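 active = highest replicate inhibition of at least 50% and at least 75% of replicates reaching 50%; inconclusive = only one of the two criteria met; inactive = both criteria failed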;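 also: plate controls were DMSO neutral control for no effect and GW8510 at 10 µM for full effect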
Target sequence (Q00535 whole entry, looked up): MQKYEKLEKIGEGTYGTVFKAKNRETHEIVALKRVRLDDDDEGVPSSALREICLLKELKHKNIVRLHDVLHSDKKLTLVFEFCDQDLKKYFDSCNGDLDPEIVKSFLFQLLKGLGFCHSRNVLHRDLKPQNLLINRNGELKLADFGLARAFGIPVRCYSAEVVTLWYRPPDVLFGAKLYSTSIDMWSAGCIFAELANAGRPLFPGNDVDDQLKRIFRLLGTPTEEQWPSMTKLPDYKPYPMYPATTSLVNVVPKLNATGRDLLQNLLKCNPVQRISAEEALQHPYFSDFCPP
Target sequence (Q15078 whole entry, looked up): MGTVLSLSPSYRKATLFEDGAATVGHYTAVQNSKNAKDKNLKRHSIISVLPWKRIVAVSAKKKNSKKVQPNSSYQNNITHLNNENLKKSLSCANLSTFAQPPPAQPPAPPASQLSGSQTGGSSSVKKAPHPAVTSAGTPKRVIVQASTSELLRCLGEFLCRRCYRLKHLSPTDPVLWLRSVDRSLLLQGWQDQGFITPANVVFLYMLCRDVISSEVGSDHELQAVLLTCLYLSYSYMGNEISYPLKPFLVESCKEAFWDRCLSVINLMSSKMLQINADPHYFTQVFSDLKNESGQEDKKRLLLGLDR
dFosB activator = activators of delta FosB homodimer, primary screen, biochemical, fluorescence polarization, TAMRA-CDK5 oligo, single point; Protein FosB (Mus musculus), P13346; purified delta FosB; percent of positive-control signal above neutral wells; activation, % at 25 µM; 0.99% of 340,000 active; AID 493131, 2011;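 active = mean activation above about 17%, with every replicate also reaching it, limit read from the data, passing the limit was not always enough; inconclusive = only one of the two conditions met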
Cneo AK release = Cryptococcus neoformans cell lysis inducers, primary screen, AK release luminescence, single concentration; C. neoformans lysis, adenylate kinase release luminescence, 4 h; normalised: neutral wells 0, clomiphene wells 100; lysis activity, % at 15 µM; 0.2% of 360,000 active;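 active = mean lysis activity across replicates of at least 80%, whatever share of replicates individually reach that level; inactive = mean lysis activity below 80%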
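Material: C. neoformans cells; Schedule: 4 h static compound exposure, 37 °C, read 1 h post-reagent; Measured by: adenylate kinase release luminescence; Read-out: signal increase indicating cell lysis; Controls: Clomiphene as positive lysis control.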
Env fusion inh = inhibitors of HIV-1 Env-driven cell-cell fusion, primary screen, HeLa-JRFL effector, CEM21 target cells, luciferase | 1.1% of 360,000 active | inhibition, % at 12.3 µM | AID 651610, 2012;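 active = mean replicate inhibition score of at least 50 and every replicate individually at or above 50; inconclusive = only one of the two criteria met; inactive = mean below 50 and not all replicates reaching 50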;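 also: 0% = plate neutral controls and 100% = maraviroc near 300 nM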
PAX8 reporter = inhibitors of PAX8-driven TPO luciferase reporter, primary screen, RMG-I cells, single concentration. SteadyGlo, 24 h. inhibition, % at 12.6 µM. 1.2% of 360,000 active. AID 652154, 2013;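 active = mean replicate inhibition at least 60% with every replicate also reaching 60%; inconclusive = only one of the two criteria is met; inactive = mean below 60% and not all replicates reaching 60%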;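 also: luciferase light reporting Pax8 driven TPO promoter activity; plate controls were median of neutral control wells for no effect and mitoxantrone controls for full effect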
GSIS activator = GLuc luminescence reporter in INS-1E cells, primary screen for activators of glucose-dependent secretion of insulin; INS-1E GLuc reporter insulin secretion, 2-3 h; 0.61% of 370,000 active; activation, % at 16.6 µM; AID 743287, 2014;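 active = lowest replicate activation of at least 40%, so every replicate reaches that level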;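 also: 0% = median of neutral control wells and 100% = median of IBMX positive control wells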
Numbers without * were called inactive; i = inactive; ? = inconclusive; nt = no result shown; [ ] = remark or other dose.

SMILES	CDK5 inh	dFosB activator	Cneo AK release	Env fusion inh	PAX8 reporter	GSIS activator
C[C@H](CO)N1C[C@H](C)[C@@H](CN(C)C(=O)Oc2ccccc2)OCc2ccccc2-c2c(n(C)c3ccccc23)C1=O	nt	nt	nt	nt	nt	-33
CCNC(=O)[C@H]1O[C@@H](n2cnc3c(N)ncnc32)[C@H](O)[C@@H]1O	0	3	1	-2	-6	nt
O=C(Cc1ccccc1)N1CC2(C1)[C@@H](c1ccccc1)[C@H](CO)N2Cc1cccc(F)c1	nt	nt	nt	nt	nt	-16
NC(=O)c1c(Br)n(C2OC(CO)C(O)C2O)c2ncnc(N)c12 (stereo not drawn)	7	1	nt	71*	85*	-12
COCCNC(=O)N1[C@H]2CC[C@@H]1C(C(=O)OC)=C(c1ccc(-c3ccccc3)c(F)c1)C2	-1	-4	0	57*	7	nt
O=c1[nH]c2ccccc2n1C1CCN(C(c2cccs2)c2nnnn2Cc2ccccc2)CC1 (stereo not drawn)	nt	nt	0	30	87*	-28
CCCC/C(C)=C/[C@@H](NP(=O)(c1ccccc1)c1ccccc1)c1ccccc1	-3	-1	-1	84*	-7	34
COC(=O)[C@H]1[C@H](CO)[C@H]2Cn3c(ccc(-c4ccccc4)c3=O)[C@@H]1N2CC1CC1	nt	nt	0	nt	nt	18
CCC(=NCc1ccc(F)cc1)c1c(O)n(C)c(=O)n(C)c1=O	-4	-4	0	80*	nt	nt
COc1ccc(C(c2nnnn2Cc2ccccc2)N2CCC(n3c(=O)[nH]c4ccccc43)CC2)cc1 (stereo not drawn)	nt	nt	1	-4	89*	-19
NS(=O)(=O)c1ccc(N=Cc2c(O)n(C3CCCCC3)c(=O)n(C3CCCCC3)c2=O)cc1	1	-11	0	35	nt	739*
CN1CCN(c2ccc([N+](=O)[O-])c3no[n+]([O-])c23)CC1	3	4	-3	-256	88*	-66
CCOC(=O)C1(c2ccccc2)CCN(CCC(=O)Nc2ccc(OC)cc2)CC1	nt	nt	2	-27	-1	-37
CCC(=NCCC(c1ccccc1)c1ccccc1)c1c(O)n(C)c(=O)n(C)c1=O	3	1	2	-60	13	-10
CCN1[C@@H]2Cn3c(ccc(-c4cccc(C(=O)N(C)C)c4)c3=O)[C@H]1[C@@H](C(=O)OC)[C@@H]2CO	nt	nt	-4	nt	-20	9
N#Cc1c(Br)n(C2OC(CO)C(O)C2O)c2ncnc(N)c12 (stereo not drawn)	14	-4	nt	-1	82*	-4
CCOC(=O)C1(c2ccccc2)CCN(CCC(=O)Nc2cccc(Br)c2)CC1	1	18*	0	2	57	-1
COCCNC(=O)c1c(N)n(CCC(C)C)c2nc3ccccc3nc12	-3	-21	2	59*	nt	-19
Cc1ccc(C(=O)N[C@@H](C)CN2C3=NC[C@@H](Cc4ccccc4)N3C[C@H]2Cc2ccc(O)cc2)cc1Br	nt	nt	nt	75*	111*	-53
Fc1ccc(C2=CCN(C(c3cccs3)c3nnnn3CCc3ccccc3)CC2)cc1 (stereo not drawn)	2	-9	0	-72	nt	nt
Nc1ncnc2c1ncn2[C@@H]1O[C@H](COP(=O)(O)CP(=O)(O)O)[C@@H](O)[C@H]1O	-2	0	-1	7	-17	nt
CCOC(=O)[C@@H]1[C@@H]2NC(=O)N(C)[C@@]1(C)Oc1ccccc12	nt	nt	6	-2[16.7 µM]	2	nt
CCOc1ccc(-c2cc(C)[n+](CCN3CCOCC3)c(-c3ccc(OCC)cc3)c2)cc1	1	1	nt	8	98*	-2
COc1ccc(CC2=NCCc3cc(OC)c(OC)cc32)cc1OC	nt	nt	0	1	-14	8
CC(=O)N1C2CN(C)CC1C2c1ccc(Br)cc1 (stereo not drawn)	nt	nt	nt	nt	nt	-4
SMILES	CDK5 inh	dFosB activator	Cneo AK release	Env fusion inh	PAX8 reporter	GSIS activator
Cc1ccccc1S(=O)(=O)N1[C@@H]2c3ccc(-c4cccnc4)c(=O)n3C[C@H]1[C@H](CO)[C@H]2C(=O)O	nt	nt	-2	nt	-1	-1
CCN1CCN(CC(c2ccccc2)c2ccccc2)CC1	1	1	1	-10	20	5
O=c1[nH]c(=O)n(-c2ccc(Br)cc2)c(O)c1C=NC(CO)(CO)CO	nt	nt	-2	-7	-5	-7
CCCCCCn1c(=O)c(C(=O)Nc2ncccc2C)c(O)c2ccccc21	2	-16	-3	83*	13	17
CC(C)(C)n1nnnc1C(CCc1ccccc1)N1CCC(n2c(=O)[nH]c3ccccc32)CC1 (stereo not drawn)	nt	nt	4	nt	16	-30
O=c1[nH]c2ccccc2n1C1CCN(C(c2ccccc2OC(F)(F)F)c2nnnn2Cc2ccccc2)CC1 (stereo not drawn)	nt	nt	0	-44	84*	-11
COc1ccc2c(c1)C(NC(C)=O)CCc1cc(OC)c(OC)c(OC)c1-2 (stereo not drawn)	0	-2	nt	-8	84*	-22
CC[C@H](C)[C@@H]1NC(=O)CNC(=O)c2csc(n2)[C@H](C(C)(C)O)OC(=O)C(C)(C)[C@H](CCCC(C)(Cl)Cl)OC(=O)c2csc1n2	nt	nt	279*	nt	102*	nt
O=C(O)[C@H]1[C@H](CO)[C@H]2Cn3c(ccc(-c4ccccc4)c3=O)[C@@H]1N2C(=O)C1CCCCC1	nt	nt	-1	nt	-2	1
N=Cc1c(O)n(-c2ccc(C34CC5CC(CC(C5)C3)C4)cc2)c(=O)[nH]c1=O	0	46*	nt	-14	1	-20
COC1=C[C@@H]2C3=C([C@@H]2C1=O)[C@@H](NC(C)=O)CCc1cc(OC)c(OC)c(OC)c13	2	0	1	-1	2	nt
CN(C)CC(C(=O)Cc1ccccc1)c1ccccc1 (stereo not drawn)	0	-4	3	-12	104*	9
[O-]c1ccccc1-[n+]1c(-c2ccccc2)cc(-c2ccccc2)cc1-c1ccccc1	-1	-13	7	-6	90*	-49
CCCCCP(=O)(O)c1ccccc1	0	0	5	-4	nt	nt
COC(=O)C1=C(c2ccc(F)cc2OCc2ccccc2)C[C@@H]2CC[C@H]1N2C(=O)NCc1ccc(F)cc1	-2	-11	4	2	7	nt
O=[N+]([O-])c1ccc(N(CCO)CCO)c2c1no[n+]2[O-]	nt	nt	-1	i	109*	nt
